Screening results deposited in PubChem BioAssay by several laboratories.
FLuc act counter: affects firefly luciferase, flagging false hits in luciferase stimulation screens | P08659 | ATPlite luciferase biochemical, luminescence, 10 min; 0 = ATP-free wells, 1 = DMSO control | activation factor at 10 µM | 200,000 tested, under 10 active;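 active = luciferase activation factor, scaled between plate controls, of at least 2 with compound at 10 µM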
Target sequence (P08659 whole entry, looked up): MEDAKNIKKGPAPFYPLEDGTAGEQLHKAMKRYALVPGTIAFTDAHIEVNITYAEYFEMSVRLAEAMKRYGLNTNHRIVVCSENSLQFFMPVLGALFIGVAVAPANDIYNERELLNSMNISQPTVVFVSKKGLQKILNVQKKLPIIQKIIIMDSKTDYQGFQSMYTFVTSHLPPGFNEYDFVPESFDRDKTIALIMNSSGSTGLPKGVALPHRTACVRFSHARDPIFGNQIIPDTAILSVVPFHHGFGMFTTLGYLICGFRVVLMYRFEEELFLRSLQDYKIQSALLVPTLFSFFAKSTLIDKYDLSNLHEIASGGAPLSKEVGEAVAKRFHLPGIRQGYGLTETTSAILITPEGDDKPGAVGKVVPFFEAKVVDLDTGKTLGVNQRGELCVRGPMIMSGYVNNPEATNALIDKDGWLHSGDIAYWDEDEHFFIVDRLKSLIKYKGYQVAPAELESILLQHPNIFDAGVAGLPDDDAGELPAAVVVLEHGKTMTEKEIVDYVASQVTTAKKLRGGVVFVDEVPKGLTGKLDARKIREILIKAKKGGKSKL
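Material: luciferase plus luciferin reagent, cell-free. Medium: PBS buffer for ATP. Also added: ATP substrate, dispensed from a 10.24 µM working solution in PBS. Doses: test compounds dosed from 2 mM stocks in 100% DMSO. Incubation: 10 min post-reagent at room temperature. Technique: light output (luminescence). Read-out basis: luminescence gain marking luciferase activators.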
NF-kB expr up: raises NF-kB expression in human neuronal cells. fold change at 12.5 µM. 1.6% of 190,000 active. NF-kB reporter expression; stronger effect = higher value; in the data active = fold change above about 3.3
Pf gametocyte: kills late stage P. falciparum gametocytes; P. falciparum stage V gametocytes, ATP luminescence, 24 h; inhibition, % at 10.9 µM; 0.065% of 150,000 active; AID 743093;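 active = inhibition above the mean plus 3 SD of compounds within the control limits, set per campaign, cut at about 38% in these data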;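 note: 0% = DMSO wells and 100% = medium only without gametocytes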
APP 5'UTR act: activates APP 5'UTR luciferase reporter; SH-SY5Y APP 5'UTR luciferase reporter, luminescence; zero percent = DMSO vehicle wells; AID 1276; activation, % at 2 µM; 1% of 190,000 active;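 active = activation above a set limit, based on mean plus 3 SD of controls, cut at about 140% in these data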
STAT1 activator: STAT1 signaling activation. AID 932. NIH 3T3 STAT1-luciferase reporter, IFN-gamma, luminescence; 100% = IFN-gamma alone, no compound. 2.6% of 200,000 active. activation (% of control), % at 5.5 µM;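 active = activation above the screen-wide mean activation plus 3 SD, cut at about 130% in these data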;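 note: raw ratio to IFN-gamma control signal so 100% means no change and 0% no light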
FLuc inh counter: counter-screen for luciferase assay inhibitors: firefly luciferase inhibition; P08659; inhibition, % at 10 µM; 1.5% of 200,000 active; ATPLite firefly luciferase biochemical luminescence, 10 min;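 active = inhibition above about 50% when tested at 10 µM, limit read from the data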
* marks the source's active call; other numbers are inactive results. Sampled rows, rich in hits. Any-hit rate of the full collection: about 3.5%.

For CCc1cc(C(=O)NNC(=S)Nc2ccccc2C)cs1 the results were FLuc act counter 0.5, NF-kB expr up 4.3*, Pf gametocyte -34, APP 5'UTR act 120, STAT1 activator 119 and FLuc inh counter 50.
`CC(=O)c1ccc2c3c(cccc13)C(=O)N(CCc1ccccc1)C2=O` gave FLuc act counter 1, NF-kB expr up 1.7, APP 5'UTR act 97, STAT1 activator 132* and FLuc inh counter -2.
Screening COc1ccc(-c2nnc(SCC(=O)Nc3cccc(Cl)c3)o2)cc1 returned FLuc act counter 1.1, NF-kB expr up 1.2, Pf gametocyte -36, APP 5'UTR act 214*, STAT1 activator 106 and FLuc inh counter -9.
CC(=O)Nc1ccc2c(c1)OCO2 was read as FLuc act counter 1, NF-kB expr up 1, Pf gametocyte -18, APP 5'UTR act -4, STAT1 activator 98 and FLuc inh counter -4.
Screening O=S(=O)(CCc1nc2ccccc2o1)c1ccc2ccccc2c1 returned FLuc act counter 1, NF-kB expr up 0.9, APP 5'UTR act 7, STAT1 activator 101 and FLuc inh counter -3.
O=C(/C=C/c1ccccc1)OCc1cncs1 was read as FLuc act counter 1, NF-kB expr up 2, APP 5'UTR act 29, STAT1 activator 129* and FLuc inh counter 1.
For COC(=O)N/N=C/c1c[nH]c2ccccc12 the results were FLuc act counter 1, NF-kB expr up 1.3, Pf gametocyte -3, APP 5'UTR act 10, STAT1 activator 106 and FLuc inh counter 0.
For Cc1cc(C(=O)COC(=O)c2ccc[nH]c2=O)c(C)n1-c1ccc(F)cc1 the results were FLuc act counter 0.2, NF-kB expr up 0.51, APP 5'UTR act 84, STAT1 activator 109 and FLuc inh counter 79*.
`NS(=O)(=O)c1ccc(Oc2ccc(S(N)(=O)=O)cc2)cc1` gave FLuc act counter 1.1, NF-kB expr up 1.1, Pf gametocyte 4, APP 5'UTR act 15, STAT1 activator 89 and FLuc inh counter -5.
O=C(c1ccc(Br)cc1)c1cc(-c2ccccn2)c(N2CCOCC2)s1 was read as FLuc act counter 1.1, NF-kB expr up 0.78, Pf gametocyte -2, APP 5'UTR act -12, STAT1 activator 102 and FLuc inh counter -7.
Screening Cc1nc2ccccc2c(=O)n1NC(=O)c1cc(Br)ccc1Cl returned Pf gametocyte -23.
`Cc1ccc(C(=O)/C=C2\NCC(C)NC2=O)cc1` (configuration not stated) gave FLuc act counter 0.3, NF-kB expr up 2.3, APP 5'UTR act 117, STAT1 activator 110 and FLuc inh counter 69*.
CC(C)C/C=C1\CCc2c([nH]c3ccccc23)C1=O was read as FLuc act counter 1, NF-kB expr up 2.5, APP 5'UTR act 48, STAT1 activator 143* and FLuc inh counter 3.
Screening Cc1ccc(NS(=O)(=O)c2cc(NC(=O)c3ccc4c(c3)NC(=O)CS4)ccc2Cl)c(C)c1 returned FLuc act counter 1.1, NF-kB expr up 0.56, Pf gametocyte -19, APP 5'UTR act 0, STAT1 activator 106 and FLuc inh counter -6.
For Cc1ccc(C2(c3noc(CN4CCC(C(=O)N5CCOCC5)CC4)n3)CCCC2)cc1 the results were FLuc act counter 1, NF-kB expr up 1.1, Pf gametocyte 11, APP 5'UTR act -11, STAT1 activator 94 and FLuc inh counter -3.
`C#CCOc1ccc2c3c(c(=O)oc2c1)CCCC3` gave Pf gametocyte -12.
For C[C@H]1CN([C@@H](C)CO)C(=O)c2cccc(NC(=O)c3nc4ccccc4s3)c2O[C@H]1CN(C)C(=O)Nc1ccc(F)cc1 the results were Pf gametocyte -7.
For COC(=O)c1[nH]c2c(c1C)C(=O)CCC2 the results were FLuc act counter 1, NF-kB expr up 1.1, APP 5'UTR act 4, STAT1 activator 92 and FLuc inh counter -3.
Screening Cc1ccc2cc(C#N)c(SCc3nnc(-c4ccccc4[N+](=O)[O-])o3)nc2c1 returned FLuc act counter 1, NF-kB expr up 4.7*, APP 5'UTR act 28, STAT1 activator 96 and FLuc inh counter -2.
For O=C(NC1=NCCS1)Nc1ccccc1 the results were FLuc act counter 0.6, NF-kB expr up 2.5, Pf gametocyte 8, APP 5'UTR act 53, STAT1 activator 135* and FLuc inh counter 42.
`CC(O)[C@H]1CNCCN1CCc1cccc(F)c1` (some centres not stated) gave Pf gametocyte -9.
COc1cccc(C(=O)Nc2nnc(C(C)C)s2)c1 was read as FLuc act counter 0.7, Pf gametocyte 3, APP 5'UTR act 198*, STAT1 activator 136* and FLuc inh counter 29.
`O=C(Nc1ccccn1)c1ccc2c(c1)OCCO2` gave FLuc act counter 0.3, NF-kB expr up 4.2*, Pf gametocyte -5, APP 5'UTR act 128, STAT1 activator 110 and FLuc inh counter 74*.
Screening CS(=O)(=O)N(Cc1ccc(Cl)cc1)c1ccc(C(=O)NCCSc2ccccn2)cc1 returned FLuc act counter 1, NF-kB expr up 0.92, Pf gametocyte -1, APP 5'UTR act 4, STAT1 activator 98 and FLuc inh counter -3.
Screening Cc1ccc(C(=O)NS(=O)(=O)c2ccc(N=NN(C)C)cc2)cc1 returned FLuc act counter 1, NF-kB expr up 1.1, Pf gametocyte -2, APP 5'UTR act -3, STAT1 activator 98 and FLuc inh counter 4.
CCNc1nc(SC(C)C(=O)OC)nc(N2CCOCC2)n1 (configuration not stated) was read as FLuc act counter 1, NF-kB expr up 1.1, Pf gametocyte 3, APP 5'UTR act -7, STAT1 activator 102 and FLuc inh counter 1.
Screening CC(=O)c1ccc(N=Nc2ccc(C)cc2)cc1 returned FLuc act counter 0.5, NF-kB expr up 4.8*, Pf gametocyte 1, APP 5'UTR act 283*, STAT1 activator 70 and FLuc inh counter 52*.
`Cc1nc2nc(-c3ccccc3)cc(=O)n2[nH]1` gave FLuc act counter 0.4, NF-kB expr up 1.5, APP 5'UTR act 4, STAT1 activator 79 and FLuc inh counter 56*.
`CCn1c(/C=C/c2ccccc2F)nc2ccccc2c1=O` gave Pf gametocyte 7.
Screening CC1=C(C(=O)Nc2cc(C)ccc2C)C(c2cccs2)NC(=S)N1 (configuration not stated) returned FLuc act counter 1, NF-kB expr up 0.91, Pf gametocyte -51, APP 5'UTR act 7, STAT1 activator 95 and FLuc inh counter -3.
For O=C(NCCN1CCOCC1)c1cc(-c2cccs2)on1 the results were FLuc act counter 1, NF-kB expr up 5.8*, APP 5'UTR act 20, STAT1 activator 116 and FLuc inh counter -2.
`O=C(Nc1c(C(=O)Nc2cccc(F)c2)oc2ccccc12)c1ccc2c(c1)OCO2` gave FLuc act counter 0.9, NF-kB expr up 1.2, APP 5'UTR act 19, STAT1 activator 100 and FLuc inh counter 14.
CC(C)(C)OC(=O)N/N=C/c1c[nH]c2ccccc12 was read as FLuc act counter 0.5, NF-kB expr up 1.2, Pf gametocyte -6, APP 5'UTR act 14, STAT1 activator 118 and FLuc inh counter 54*.
